Measured values published in ChEMBL document CHEMBL4024749, “Discovery of 3,5-Diphenyl-4-methyl-1,3-oxazolidin-2-ones as Novel, Potent, and Orally Available Δ-5 Desaturase (D5D) Inhibitors” (J Med Chem, 2017).

Tests used:
[1] = molecular target: Acyl-CoA (8-3)-desaturase (Rattus norvegicus, UniProt Q920R3); experiment: Displacement of [3H]T-3364366 from D5D in rat liver microsomal membrane preincubated for 15 mins followed by radioligand addition measured after 150 mins by TopCount microscintillation counting assay; format: cell membranes
Acyl-CoA (8-3)-desaturase (Rattus norvegicus, UniProt Q920R3), sequence (Q920R3 whole entry): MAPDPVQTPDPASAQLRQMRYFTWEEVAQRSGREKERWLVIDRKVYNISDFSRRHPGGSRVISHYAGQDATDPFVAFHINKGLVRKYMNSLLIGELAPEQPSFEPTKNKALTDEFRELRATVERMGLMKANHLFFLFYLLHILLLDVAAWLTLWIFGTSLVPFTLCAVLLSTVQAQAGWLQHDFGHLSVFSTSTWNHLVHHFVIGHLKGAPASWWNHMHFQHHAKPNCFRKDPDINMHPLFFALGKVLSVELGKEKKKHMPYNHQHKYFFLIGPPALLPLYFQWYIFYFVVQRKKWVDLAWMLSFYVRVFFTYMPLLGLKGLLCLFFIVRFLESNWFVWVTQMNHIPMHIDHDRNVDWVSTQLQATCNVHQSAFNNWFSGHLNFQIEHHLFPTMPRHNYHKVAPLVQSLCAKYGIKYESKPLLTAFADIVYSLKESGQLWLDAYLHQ
In short: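 Rat liver microsome fraction (30 μg/well) preincubated 15 min with test compound at room temperature in 10 mM Tris-HCl pH 7.5, 100 mM KCl, 10 mM NaF buffer, 200 μL/well; bound ligand trapped on GF/C filters, washed 5× with ice-cold buffer, counted by scintillation. Nonspecific binding with 10 μM unlabeled T-3364366; IC50 from three-parameter logistic fit.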

[2] = molecular target: Acyl-CoA (8-3)-desaturase (Homo sapiens, UniProt O60427); experiment: Inhibition of D5D in human HepG2 cells assessed as [14C]AA formation from [14C]DGLA preincubated for 30 mins followed by [14C]eicosatrienoic acid addition measured after 3 hrs by TLC analysis; format: cell-based
Acyl-CoA (8-3)-desaturase (Homo sapiens, UniProt O60427), sequence (O60427 whole entry): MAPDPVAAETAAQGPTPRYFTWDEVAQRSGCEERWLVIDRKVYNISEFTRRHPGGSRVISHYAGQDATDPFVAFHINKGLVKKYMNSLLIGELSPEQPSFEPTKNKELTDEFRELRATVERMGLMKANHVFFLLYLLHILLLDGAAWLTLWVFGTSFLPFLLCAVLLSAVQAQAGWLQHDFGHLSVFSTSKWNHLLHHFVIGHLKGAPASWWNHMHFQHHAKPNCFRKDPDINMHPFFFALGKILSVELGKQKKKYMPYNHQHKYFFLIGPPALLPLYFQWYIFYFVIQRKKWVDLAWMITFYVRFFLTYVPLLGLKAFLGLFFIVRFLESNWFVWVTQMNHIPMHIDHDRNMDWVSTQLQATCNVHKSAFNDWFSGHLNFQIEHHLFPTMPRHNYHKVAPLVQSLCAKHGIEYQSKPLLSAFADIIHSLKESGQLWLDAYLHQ
In short: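 HepG2 plated at 1 × 10^5 cells/well, cultured overnight in DMEM/10% FBS, PBS-washed, then preincubated 30 min at 37 °C with compound in DMEM with penicillin/streptomycin and 0.3% BSA. 0.1 μCi [14C]eicosatrienoic acid added and cells incubated 3 h at 37 °C; lipids saponified overnight at 55 °C with NaOH, acidified, extracted with chloroform/MeOH, separated by TLC.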

[3] = Drug metabolism in human hepatocytes assessed as 5-(4-fluorophenyl)-4-hydroxy-3-(3-methoxyphenyl)oxazolidin-2-one formation by LC-MS/MS analysis; format: ADME, cell-based, Hepatocyte
In short: (§1)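 Human or mouse hepatocytes incubated with compound; metabolites identified by LC/MS/MS and formation ratio (%) calculated as metabolite UV peak area after incubation over parent peak area before incubation × 100, assuming equal extinction coefficients.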

[4] = Drug metabolism in human hepatocytes assessed as 3-(5-(4-fluorophenyl)-4-hydroxy-2-oxooxazolidin-3-yl)phenyl hydrogen sulfate formation by LC-MS/MS analysis; format: ADME, cell-based, Hepatocyte; in short: as §1
[5] = Drug metabolism in mouse hepatocytes assessed as 5-(4-fluorophenyl)-3-(3-hydroxyphenyl)oxazolidin-2-one formation by LC-MS/MS analysis; format: ADME, cell-based, Hepatocyte; in short: as §1
[6] = Drug metabolism in mouse hepatocytes assessed as 5-(4-fluorophenyl)-4-hydroxy-3-(3-methoxyphenyl)oxazolidin-2-one formation by LC-MS/MS analysis; format: ADME, cell-based, Hepatocyte; in short: as §1
[7] = Drug metabolism in mouse hepatocytes assessed as 3-(5-(4-fluorophenyl)-4-hydroxy-2-oxooxazolidin-3-yl)phenyl hydrogen sulfate formation by LC-MS/MS analysis; format: ADME, cell-based, Hepatocyte; in short: as §1
Liver [8] = experiment: Drug metabolism in mouse liver assessed as 5-(4-fluorophenyl)-3-(3-hydroxyphenyl)oxazolidin-2-one formation at 488 mg/kg/day, po by LC-MS/MS analysis; format: ADME, organism-based; conditions: in vivo
In short: (§2)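 Mice given compound orally as dietary admixture at 488 mg kg−1 day−1; liver concentrations of parent and metabolites determined by LC/MS/MS, metabolites quantified assuming extinction coefficient equal to parent.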

Liver [9] = experiment: Drug metabolism in mouse liver assessed as 3-(5-(4-fluorophenyl)-2-oxooxazolidin-3-yl)phenyl hydrogen sulfate formation at 488 mg/kg/day, po by LC-MS/MS analysis; format: ADME, organism-based; conditions: in vivo; in short: as §2
Liver [10] = experiment: Drug metabolism in mouse liver assessed as (2S,3S,4S,5R,6S)-6-(5-(4-fluorophenyl)-3-(3-methoxyphenyl)-2-oxooxazolidin-4-yloxy)-3,4,5-trihydroxytetrahydro-2H-pyran-2-carboxylic acid formation at 488 mg/kg/day, po by LC-MS/MS analysis; format: ADME, organism-based; conditions: in vivo; in short: as §2
Liver [11] = experiment: Drug metabolism in mouse liver assessed as (2S,3S,4S,5R,6S)-6-(3-(5-(4-fluorophenyl)-2-oxooxazolidin-3-yl)phenoxy)-3,4,5-trihydroxytetrahydro-2H-pyran-2-carboxylic acid formation at 488 mg/kg/day, po by LC-MS/MS analysis; format: ADME, organism-based; conditions: in vivo; in short: as §2
Liver [12] = experiment: Drug metabolism in mouse liver assessed as 5-(4-fluorophenyl)-4-hydroxy-3-(3-methoxyphenyl)oxazolidin-2-one formation at 488 mg/kg/day, po by LC-MS/MS analysis; format: ADME, organism-based; conditions: in vivo; in short: as §2
Liver [13] = experiment: Drug metabolism in mouse liver assessed as 3-(5-(4-fluorophenyl)-4-hydroxy-2-oxooxazolidin-3-yl)phenyl hydrogen sulfate formation at 488 mg/kg/day, po by LC-MS/MS analysis; format: ADME, organism-based; conditions: in vivo; in short: as §2
[14] = Drug stability in human hepatocytes by LC-MS/MS analysis; format: ADME, cell-based, Hepatocyte
[15] = Drug stability in mouse hepatocytes by LC-MS/MS analysis; format: ADME, cell-based, Hepatocyte

COc1cccc(N2CC(c3ccc(F)cc3)OC2=O)c1 (racemic)
IC50 [1]: 8.5 nM
IC50 [2]: 4.1 nM
Drug metabolism [3]: Metabolite_Notdetected
Drug metabolism [4]: Metabolite_Notdetected
Drug metabolism [5]: Metabolite_Notdetected
Drug metabolism [6]: Metabolite_Notdetected
Drug metabolism [7]: Metabolite_Notdetected
Drug metabolism (Liver [8]): 0.51 to 1.21 µg/g
Drug metabolism (Liver [9]): 4.41 to 12.9 µg/g
Drug metabolism (Liver [10]): Metabolite_Notdetected
Drug metabolism (Liver [11]): 0.83 to 2.5 µg/g
Drug metabolism (Liver [12]): 0.25 to 0.65 µg/g
Drug metabolism (Liver [13]): 0.48 to 1.78 µg/g
Stability [14]: 22.5%
Stability [15]: 2.3%
